TAAR1 antag = antagonists of human TAAR1 | Q96RJ0 | CHO RD-HGA16 TAAR1, Fluo-8 calcium fluorescence, antagonist | inhibition, % at 3 µM | hit rate 1.5% among 360,000;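 active means inhibition above a per-plate cutoff, the mean inhibition of test compounds on that plate plus 3 SD, cut at about 49% in these data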;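 further: 0% = DMSO plus EC80 beta-PEA response and 100% = DMSO alone without agonist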
Target sequence (Q96RJ0 whole entry, looked up): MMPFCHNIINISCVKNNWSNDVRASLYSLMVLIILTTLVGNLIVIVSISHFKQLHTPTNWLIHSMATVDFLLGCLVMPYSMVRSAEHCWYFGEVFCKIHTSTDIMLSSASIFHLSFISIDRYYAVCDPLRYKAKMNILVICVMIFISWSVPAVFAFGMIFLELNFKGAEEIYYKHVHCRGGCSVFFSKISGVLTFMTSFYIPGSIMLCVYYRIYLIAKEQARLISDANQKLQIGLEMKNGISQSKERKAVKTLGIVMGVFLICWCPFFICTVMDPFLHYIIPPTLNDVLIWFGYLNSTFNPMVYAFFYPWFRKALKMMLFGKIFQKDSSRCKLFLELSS
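Test system – hTAAR1-expressing CHO RD-HGA16 cells, Gα16-coupled · Also added – β-PEA at EC80 concentration, post-compound challenge · Compound – 3 µM, single point · Incubation – dye loading 75 min at 37 °C, then 30 min room temperature · Measured by – Fluo-8 intracellular calcium dye fluorescence, real-time kinetic reads · Benchmarks – vehicle and agonist controls · Replicates – singlicate, one well per test compound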
OXTR potentiator = human OXTR potentiation; P30559; activation, % at 3 µM; CHO-OTR cells, Fluo-8 calcium fluorescence, potentiator mode; 0% = oxytocin EC15, 100% = EC100; hit rate 0.061% among 320,000;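 active means activation above that plate's cutoff, the mean activation of tested compounds plus 3 SD, cut at about 6.6% in these data, passing the limit was not always enough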;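 further: 100% uses oxytocin at 75 nM as the full agonist control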
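Assay system: CHO-OTR cells, human receptor / Also added: oxytocin at about EC15, sub-maximal agonist stimulus / Dosing: single dose, 3.0 µM nominal final compound concentration / Incubation: 6 min pre-incubation, 100 s read / Technique: Fluo-8 calcium dye fluorescence / Read-out: % activation vs EC15 and EC100 oxytocin / Benchmarks: EC15 oxytocin low, 75 nM oxytocin high / Replicates: singlicate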
TAAR1 ag = human TAAR1 agonism | Q96RJ0 | CHO RD-HGA16 TAAR1, Fluo-8 calcium fluorescence; vehicle wells 0%, saturating PEA agonist 100% | activation, % at 3 µM | hit rate 0.99% among 360,000;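 active means activation above the mean activation of all test compounds in the run plus 3 SD, cut at about 38% in these data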
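Repeats: no replicates (n 1) | Material: CHO-derived RD-HGA16 cells with stable Gα16 and human TAAR1 | Technique: Kinetic Fluo-8 calcium fluorescence | Schedule: 17-24 h seeding, 75 min 37 °C dye, 30 min RT | Evaluation: % activation from peak over basal fluorescence ratio, DMSO-to-PEA scaled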
OXTR ag = activates the human oxytocin receptor; P30559; CHO-OTR cells, Fluo-8 calcium fluorescence; normalized: DMSO 0%, oxytocin 100%; activation, % at 3 µM; hit rate 0.32% among 320,000;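 active means activation above the mean of all tested compounds plus 3 SD, cutoff set per screening run, cut at about 20% in these data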;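 further: peak over basal fluorescence ratio from a 100 s FLIPR kinetic read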
V1R ag counter = activates human V1a receptor in oxytocin agonist counter-screen; P37288; CHO-V1R cells, Fluo-8 calcium fluorescence, agonist mode; 0% DMSO, 100% 3 nM vasopressin; activation, % at 3 µM; hit rate 0.25% among 320,000; AID 2797;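 active means activation above the mean activation of all tested compounds plus 3 SD, per screening run, cut at about 20% in these data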;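 further: signal is peak over basal fluorescence ratio across a 100 second FLIPR read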
Target sequence (P37288 whole entry, looked up): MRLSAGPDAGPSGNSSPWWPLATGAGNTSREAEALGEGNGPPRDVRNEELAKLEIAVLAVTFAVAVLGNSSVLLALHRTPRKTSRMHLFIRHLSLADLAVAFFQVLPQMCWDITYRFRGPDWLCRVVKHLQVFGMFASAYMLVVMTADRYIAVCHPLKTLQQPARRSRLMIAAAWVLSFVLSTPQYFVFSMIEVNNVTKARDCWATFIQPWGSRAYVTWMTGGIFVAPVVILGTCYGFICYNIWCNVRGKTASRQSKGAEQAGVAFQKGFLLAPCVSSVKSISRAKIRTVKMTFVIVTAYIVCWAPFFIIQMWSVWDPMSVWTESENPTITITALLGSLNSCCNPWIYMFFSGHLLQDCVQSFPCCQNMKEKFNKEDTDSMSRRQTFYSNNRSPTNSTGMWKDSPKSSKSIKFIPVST
TAAR1 ag confirm = confirmation of human TAAR1 agonists | shares compounds with TAAR1 ag | CHO RD-HGA16 TAAR1, Fluo-8 calcium fluorescence; scaled: DMSO 0%, maximal phenethylamine 100% | activation, % at 3 µM | hit rate 82% among 2,400;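 active means activation above a cutoff set at the run's mean compound activation plus 3 SD, cut at about 39% in these data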
Ga16 ag counter = nonselective agonist in parental cells, TAAR1 agonist counter-screen; activation, % at 3 µM; AID 651787; hit rate 50% among 2,400; shares compounds with TAAR1 ag; CHO-Ga16 parental, Fluo-8 calcium fluorescence; normalized to maximal ATP response, DMSO zero;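 active means activation above the run cutoff, the mean activation over all tested wells plus 3 SD, cut at about 12% in these data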;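 further: 0% = DMSO wells and 100% = maximal ATP response on the peak over basal ratio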
TAAR1 desensitize = human TAAR1 agonist that also desensitizes the receptor; shares compounds with TAAR1 ag; CHO RD-HGA16 hTAAR1, Fluo-8 calcium, beta-PEA response inhibition; inhibition, % at 3 µM; hit rate 46% among 2,400; AID 651951;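 active means inhibition above the run cutoff, the mean inhibition of all test compounds plus 3 SD, cut at about 49% in these data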;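 further: beta-PEA stimulus applied at its EC80; loss of beta-PEA calcium signal after compound pretreatment read as receptor desensitization; 0% = DMSO with beta-PEA at EC80 and 100% = DMSO alone without agonist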
Ga16 antag count = nonselective Ga16 antagonist in TAAR1 agonist counter-screen; shares compounds with TAAR1 ag; CHO-Ga16 ATP-induced calcium, Fluo-8 fluorescence; inhibition, % at 3 µM; hit rate 39% among 2,400; AID 651952;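 active means inhibition above the plate's mean compound inhibition plus 3 SD, computed per plate, cut at about 22% in these data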;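 further: 0% = EC80 ATP with DMSO and 100% = DMSO wells without ATP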
* = called active by the depositor; nt = no result shown. An excerpt weighted towards active compounds, which were near 2.3% of everything screened.

SMILES	TAAR1 antag	OXTR potentiator	TAAR1 ag	OXTR ag	V1R ag counter	TAAR1 ag confirm	Ga16 ag counter	TAAR1 desensitize	Ga16 antag count
O=C(O)C1C2CCC(C2)C1C(=O)NCCc1ccc(F)cc1 (configuration not stated)	79*	-4	78*	0	0	77*	6	55*	13
CCOc1ccc(-c2c(C(=O)N/N=C/c3ccccc3)nnn2-c2nonc2N)cc1	-15	-6	51*	-2	-1	43*	30*	13	15
CCN1C(=O)Cc2cc(S(=O)(=O)NCCc3ccccc3)ccc21	-11	-10	51*	2	2	46*	2	1	7
Cc1ccc(S(=O)(=O)C2(C(=O)NCCc3ccccc3)CC2)cc1	2	-8	50*	4	0	82*	0	35	5
Cn1c(=O)c(NCCc2ccccc2)c2c3c(cccc31)C(=O)c1ccccc1-2	104*	-17	407*	213*	279*	346*	305*	103*	95*
COC(=O)C1=CN(c2ccc(N3CCOCC3)cc2)C(N)=C(C#N)C1c1cccc(OC)c1OC (configuration not stated)	-29	nt	4	nt	nt	nt	nt	nt	nt
COc1ccc2c(c1)[C@@]1(OCCC=C[C@H]1C)C(=O)N2C/C=C(\C)CCC=C(C)C	14	nt	2	nt	nt	nt	nt	nt	nt
CS(=O)(=O)Oc1ccc2c(c1)O/C(=C\c1cccnc1)C2=O	-22	-1	5	1	2	nt	nt	nt	nt
COc1ccc(C(=O)CC(=O)C(=O)Nc2cccc([N+](=O)[O-])c2C)cc1	8	-10	71*	0	1	83*	62*	35	23*
CCCC(C)NC(=S)NC(=O)c1cc(S(=O)(=O)N2CCOCC2)ccc1C (configuration not stated)	-2	-10	6	0	3	nt	nt	nt	nt
COc1cc(NC(=O)c2ccc(S(=O)(=O)N(C)c3ccccc3OC)cc2)cc(OC)c1	43	-8	2	2	2	nt	nt	nt	nt
O=C1C2C3CC4C5C3C1C5C1(SCCS1)C42 (configuration not stated)	1	nt	-1	nt	nt	nt	nt	nt	nt
O=C(O)c1ccc(N/N=C/C(Br)=C/c2ccccc2)cc1	60*	-5	122*	5	5	33	19*	34	21
CC12C=CC(C)(C3C(=O)NC(=O)C31)C1C3C(=O)NC(=O)C3C12 (configuration not stated)	-16	nt	2	nt	nt	nt	nt	nt	nt
CC(C)Nc1ncnc2c1ncn2[C@H]1CN(Cc2ccc(Cl)cc2)C[C@@H](CO)O1	-9	nt	2	nt	nt	nt	nt	nt	nt
CC(=O)c1sc2nsc(SCCN3CCCC3)c2c1N	-11	-3	4	3	9	nt	nt	nt	nt
CCCCCCCCN1C(=O)[C@H](CC(=O)NCCc2ccccc2OC)C[C@@]2(C(=O)OCC)CCCC=C12	-2	nt	56*	nt	nt	57*	2	25	10
CCOC(=O)[C@]12CCC=C1N(Cc1cccc3ccccc13)C(=O)[C@H](CC(=O)NCCc1ccccc1OC)C2	35	nt	55*	nt	nt	70*	1	46	14
COc1ccccc1CNc1nc(NCc2ccccc2OC)c2sccc2n1	19	nt	5	nt	nt	nt	nt	nt	nt
CCOC(=O)c1cn(Cc2ccccc2)c(C(=O)OC(C)(C)C)c1O	68*	-19	82*	52*	28*	73*	56*	70*	57*
O=C(C1=C(O)C(=O)N(CCc2ccccc2)C1c1ccncc1)c1cc2ccccc2o1 (configuration not stated)	2	-14	44*	1	1	54*	1	1	4
O=C(CSc1nc2ccc(Nc3nc(N4CCOCC4)nc(N4CCOCC4)n3)cc2s1)Nc1ccccc1	14	nt	7	nt	nt	nt	nt	nt	nt
CCCCCCCCN1C(=O)[C@@H](CC(=O)N2CCN(C(=O)c3ccco3)CC2)C[C@@]2(C(=O)OC)C1=C[C@H](C1CCCC1)O[C@@H]2C	-1	nt	-2	nt	nt	nt	nt	nt	nt
Cc1ccc2nc(C(F)(F)F)c(C#N)c(N)c2c1	-3	1	9	0	1	nt	nt	nt	nt
CCCNC(=O)C(Cc1ccccc1C)NC(=O)c1ccc(C(F)(F)F)cc1 (configuration not stated)	0	3	12	1	0	nt	nt	nt	nt
SMILES	TAAR1 antag	OXTR potentiator	TAAR1 ag	OXTR ag	V1R ag counter	TAAR1 ag confirm	Ga16 ag counter	TAAR1 desensitize	Ga16 antag count
CC1CCCCN1S(=O)(=O)c1ccc(C(=O)N(CCCN(C)C)c2nc3ccc(Br)cc3s2)cc1 (configuration not stated)	46	-8	51*	17	10	69*	52*	57*	56*
O=C(O)Cn1c(=O)c2c3c(sc2n(Cc2ccc(F)cc2)c1=O)CCCC3	16	-6	2	0	0	nt	nt	nt	nt
Cc1nc(C(N)=O)c(N)n1CCc1ccccc1	72*	2	98*	0	1	70*	1	48	5
C[C@H]1[C@H](c2ccccc2)Oc2cccc(NCCc3ccccc3)c2S(=O)(=O)N1Cc1cccc(Cl)c1	1	nt	40*	nt	nt	62*	9	17	12
CCCNC(=O)c1cc(C2CCCN(C(=O)c3ccc(OC)cc3)C2)on1 (configuration not stated)	-12	nt	3	nt	nt	nt	nt	nt	nt
CCC(=O)NNC(=O)c1cc(COc2cc(Cl)cc(Cl)c2)on1	19	-4	55*	4	2	40*	21*	21	16
COC(=O)[C@]12C[C@H](CC(=O)NCc3cccc4ccccc34)C(=O)N(Cc3ccc4c(c3)OCO4)C1=C[C@H](C(C)(C)C)O[C@@H]2C	-21	nt	1	nt	nt	nt	nt	nt	nt
O=C(CSCc1c(F)cccc1Cl)NCCc1ccccc1	12	-1	43*	-2	1	80*	1	39	-2
COc1cc(/C=c2\s/c(=C(/C#N)C(=O)N3CCCC3)n(-c3ccccc3)c2=O)ccc1O	76*	-12	75*	12	17	33	34*	64*	54*
CCOC(=O)C1=C(C)NC(C)=C(C(=O)OCCNC(=O)c2cccnc2)C1c1cccc([N+](=O)[O-])c1 (configuration not stated)	nt	2	nt	0	0	nt	nt	nt	nt
CN1CCN(c2nc3c(c(=O)n(C)c(=O)n3C)n2Cc2cccc3ccccc23)CC1	-24	-12	6	-1	0	nt	nt	nt	nt
Cc1ccccc1Cn1cc(NC(=O)c2cc(-c3ccco3)on2)cn1	-24	-2	3	-1	0	nt	nt	nt	nt
Cc1ccc(C(=O)NNC(=S)NC(=O)COc2ccccc2)cc1	74*	-11	142*	0	0	130*	111*	89*	68*
COc1cccc(/C=C2/Sc3ccc(C(=O)NC4CC4)cc3NC2=O)c1	-3	nt	1	nt	nt	nt	nt	nt	nt
Oc1ccccc1C=NC(N=Cc1ccccc1O)c1ccccc1O (configuration not stated)	11	nt	3	nt	nt	nt	nt	nt	nt
COc1cc(/C=C2\SC(=Nc3ccccc3)N(Cc3ccco3)C2=O)ccc1OC(C)C(=O)O (configuration not stated)	-15	3	4	-2	0	nt	nt	nt	nt

Screening data: PubChem BioAssay, The Scripps Research Institute Molecular Screening Center
